Read-outs that look alike come from different tables or passages of the source.
Assays:
[1] = daily teriparatide, cited from earlier work
[2] = cited from earlier work
[3] = system: postmenopausal women with osteoporosis; assay: Adverse events; type: in vivo, human; settings: 56.5 μg once weekly for 24 weeks
Procedure, shortened: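 Japanese postmenopausal women with osteoporosis, aged 60–79, at four centres. Test compound (PTH peptide) 56.5 μg given s.c. weekly for 24 weeks, with daily calcium 610 mg, vitamin D 400 IU and magnesium 30 mg. Physicians recorded adverse events and classified them by MedDRA 12.0 system organ class.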

[4] = system: healthy postmenopausal women; settings: day 7 after single injection of 56.5 μg; cited from earlier work
[5] = system: postmenopausal women with osteoporosis; assay: Changes in bone turnover markers; type: in vivo, human
Procedure, shortened: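 Women aged 60–79 received 56.5 μg test compound s.c. weekly for 24 weeks. In weeks 0, 4, 12 and 24, dosing followed 0 h sampling at 0800, with serum/urine taken at 0, 2, 4, 6, 8, 12 and 24 h. Osteocalcin was measured by IRMA, P1NP by RIA, urinary NTX by ELISA, plus urinary DPD. Read-outs were mean (±SE) percent change from 0 h or week 0, paired t test.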

[6] = system: postmenopausal women with osteoporosis; assay: Changes in calcium metabolism; type: in vivo, human
Procedure, shortened: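 Weekly s.c. 56.5 μg test compound for 24 weeks, in osteoporotic women aged 60–79 on calcium/vitamin D/magnesium supplements. Blood was drawn in weeks 0, 4, 12 and 24, with 0 h sampling at 0800 before dosing and further samples over 24 h. Corrected serum Ca and intact PTH (electrochemiluminescence immunoassay) are given as means±SE versus 0 h or week 0, paired t test.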

[7] = after 24 weeks, 56.5 μg once weekly
[8] = at 4 weeks, 56.5 μg once weekly, mean percent change, significant

## CC[C@H](C)[C@H](NC(=O)[C@H](CCC(=O)O)NC(=O)[C@H](CO)NC(=O)[C@@H](NC(=O)[C@@H](N)CO)C(C)C)C(=O)N[C@@H](CCC(N)=O)C(=O)N[C@@H](CC(C)C)C(=O)N[C@@H](CCSC)C(=O)N[C@@H](Cc1cnc[nH]1)C(=O)N[C@@H](CC(N)=O)C(=O)N[C@@H](CC(C)C)C(=O)NCC(=O)N[C@@H](CCCCN)C(=O)N[C@@H](Cc1cnc[nH]1)C(=O)N[C@@H](CC(C)C)C(=O)N[C@@H](CC(N)=O)C(=O)N[C@@H](CO)C(=O)N[C@@H](CCSC)C(=O)N[C@@H](CCC(=O)O)C(=O)N[C@@H](CCCN=C(N)N)C(=O)N[C@H](C(=O)N[C@@H](CCC(=O)O)C(=O)N[C@@H](Cc1c[nH]c2ccccc12)C(=O)N[C@@H](CC(C)C)C(=O)N[C@@H](CCCN=C(N)N)C(=O)N[C@@H](CCCCN)C(=O)N[C@@H](CCCCN)C(=O)N[C@@H](CC(C)C)C(=O)N[C@@H](CCC(N)=O)C(=O)N[C@@H](CC(=O)O)C(=O)N[C@H](C(=O)N[C@@H](Cc1cnc[nH]1)C(=O)N[C@@H](CC(N)=O)C(=O)N[C@@H](Cc1ccccc1)C(=O)O)C(C)C)C(C)C [teriparatide, Human parathyroid hormone (PTH) 1–34]
[1]; after 1 month
  bone formation marker increase: 105%
[1]; after 6 months
  bone formation marker (serum PINP) increase: 218%
  bone resorption marker (urinary NTX) increase: 58%
[2]; daily teriparatide
  relative risk reduction in vertebral fractures: 65%
[2]; once-weekly teriparatide injection, 95 % CI, 0.24–1.84, p = 0.43
  relative risk of non-vertebral fragility fracture: 0.67
[2]; once-weekly teriparatide
  relative risk reduction in vertebral fractures: 80%
[3]
  Hypercalcemia: not observed
[3]; 28 subjects
  serious AEs: No serious AEs were observed
[4]
  NTX decrease: 10%
  P1NP increase: 10%
  osteocalcin increase: 5%
[5]; [7]
  serum P1NP change after 24 weeks: did not increase significantly
  serum osteocalcin change after 24 weeks: increased significantly
[5]; at 2 or 4 h after 56.5 μg injection, range of means over data collection weeks
  urinary DPD maximum value, 24 h percent change from 0 h: 29.5 to 31.6%
[5]; at 4 or 6 h after 56.5 μg injection, range of means over data collection weeks
  urinary NTX maximum value, 24 h percent change from 0 h: 41.2 to 67.4%
[5]; at 4 weeks, 56.5 μg once weekly, mean percent change
  urinary DPD decrease from baseline (0 h values): 17.8%
[5]; [8]
  serum P1NP increase from baseline (0 h values): 19.9%
  serum osteocalcin increase from baseline (0 h values): 26.8%
  urinary NTX decrease from baseline (0 h values): 14.8%
[5]; at 6 h after 56.5 μg injection, range of means over data collection weeks
  serum P1NP minimum value, 24 h percent change from 0 h: −15.1 to −22.3%
[6]; 0 h values at 4 and 24 weeks versus 0 weeks, 56.5 μg once weekly, paired t test
  serum corrected Ca level during the 24 week dosage period: decreased significantly
[6]; 0 h values at 12 and 24 weeks versus 0 weeks, 56.5 μg once weekly, paired t test
  intact PTH level during the dosage period of 24 weeks: decreased significantly
[6]; at 2 or 6 h after 56.5 μg injection, range of means over data collection weeks
  serum intact PTH minimum concentration: 25.6 to 28.3 pg/mL

Reference: publication PMC3923119 (Osteoporosis International, 2013)
